These results are taken from ChEMBL document CHEMBL1157094, “Study on the constituents of Mexican propolis and their cytotoxic activity against PANC-1 human pancreatic cancer cells” (J Nat Prod, 2010).

Calls of active or inactive are those of the source. The calls are words filed in the database; no cut-off is given here.

The first data set concerns PANC-1. Put plainly: Induction of apoptosis in human PANC1 cells in nutrient-deprived condition assessed as membrane bleb formation at 12.5 uM after 24 hrs by phase-contrast microscopy. It is filed as functional, cell-based.
Settings: not given
An outline of the steps:
(§1)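 PANC-1 cells were seeded at 2 × 10^4 per well and grown 24 h in DMEM at 37 °C under 5% CO2/95% air. They were then washed with PBS and switched to nutrient-deprived medium (NDM) containing test compound. After 24 h exposure at 12.5 µM, morphology was photographed under a phase-contrast microscope at 200× magnification.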
Consider `C=C[C@H](c1ccc(O)c(OC)c1)c1c(O)cc(O)c2c(=O)c(O)c(-c3ccccc3)oc12`, for which the outcome was Active.

In a further data set the test system is PANC-1. Put plainly: Induction of apoptosis in human PANC1 cells in nutrient-deprived condition assessed as nuclear condensation at 12.5 uM after 24 hrs by phase-contrast microscopy. Type of data set: functional, cell-based.
Settings: not given
In short, it runs like this:
as §1
`C=C[C@H](c1ccc(O)c(OC)c1)c1c(O)cc(O)c2c(=O)c(O)c(-c3ccccc3)oc12`: the result was Active.

A further data set concerns PANC-1. Kind of data set: Induction of apoptosis in human PANC1 cells in nutrient-deprived condition assessed as nuclear fragmentation at 12.5 uM after 24 hrs by phase-contrast microscopy. Type of data set: functional, cell-based.
Settings: not given
An outline of the steps:
as §1
In the case of `C=C[C@H](c1ccc(O)c(OC)c1)c1c(O)cc(O)c2c(=O)c(O)c(-c3ccccc3)oc12`, the result was Active.

Tested on in the next data set: not listed separately
Kind of data set: Cytotoxicity against human TIG3 cells after 24 hrs by WST-8 assay. The note with it: tig-3, 24 h. On the technique in general: Tetrazolium dyes change colour on reduction, which living cells bring about.
As to `C=C[C@H](c1ccc(O)c(OC)c1)c1c(O)cc(O)c2c(=O)c(O)c(-c3ccccc3)oc12`, the Activity entry is on record as “Non-toxic”.

The test system of another data set is PANC-1. Put plainly: Cytotoxicity against human PANC1 cells in nutrient-deprived condition assessed as preferential cell death after 24 hrs by WST-8 assay.
Settings: not given
For `C=C[C@H](c1ccc(O)c(OC)c1)c1c(O)cc(O)c2c(=O)cc(-c3ccccc3)oc12`, the PC50 turned out to be 12.7 µM.
Still for that read-out and setting: the figure for `COc1cc(O)c2c(=O)c(O)c(-c3ccccc3)oc2c1` [IZALPININ] is more than 100 µM; for `O=C1C[C@@H](c2ccc(O)cc2)Oc2cc(O)cc(O)c21` [NARINGENIN] it is more than 100 µM; for `O=c1c(O)c(-c2ccccc2)oc2cc(O)cc(O)c12` [GALANGIN] it is 22.1 µM.
`O=C(/C=C/c1ccccc1)OCc1ccccc1` [BENZYL CINNAMATE]: the PC50 is more than 100 µM.
`O=c1cc(-c2ccccc2)oc2cc(O)cc(O)c12` [CHRYSIN]: the PC50 worked out at 88.7 µM.
Consider `COc1cc(O)c2c(=O)cc(-c3ccccc3)oc2c1` [TECHTOCHRYSIN], for which the PC50 was more than 100 µM.
Still for that read-out and setting: the figure for `CC(=O)OC(COC(=O)/C=C/c1ccc(O)cc1)COC(=O)/C=C/c1ccc(O)c(O)c1` (stereo not given) is 17.4 µM; for `COc1cc(/C=C/C(=O)OCc2ccccc2)ccc1O` [BENZYL FERULATE] it is 17 µM.
Regarding `O=C(/C=C/c1ccc(O)cc1)OCc1ccccc1`, the PC50 came to 23.8 µM.
For `COc1ccc(/C=C/C(=O)O)cc1OC` [O,O'-DIMETHYLCAFFEIC ACID], the PC50 is more than 100 µM.
Same read-out and setting: with `CCC(=O)O[C@H]1C(=O)c2c(O)cc(O)cc2O[C@@H]1c1ccccc1` the figure was 18.2 µM; with `O=C(OC/C=C/c1ccccc1)c1ccccc1`, more than 100 µM.
As to `O=C(/C=C/c1ccc(O)cc1)OC/C=C/c1ccccc1`, the PC50 amounted to 38.2 µM.
With `CCC(C)C(=O)O[C@H]1C(=O)c2c(O)cc(OC)cc2O[C@@H]1c1ccccc1` (stereo not given in full), the PC50 came out at 44.8 µM.
Still for that read-out and setting: the figure for `COc1ccc(/C=C/C(=O)OC/C=C/c2ccccc2)cc1OC` is 98.9 µM; for `CC(C)CC(=O)O[C@H]1C(=O)c2c(O)cc(O)cc2O[C@@H]1c1ccccc1` it is 17.5 µM.
Turning to `O=C(O)/C=C/c1ccccc1` [CINNAMIC ACID], the PC50 is more than 100 µM.
Turning to `CC(=O)O[C@H]1C(=O)c2c(O)cc(O)cc2O[C@@H]1c1ccccc1`, the PC50 came to 36.6 µM.
In the case of `COc1cc(-c2oc3cc(O)cc(O)c3c(=O)c2OC)ccc1O` [3,3'-O-DIMETHYLQUERCETIN], the PC50 stood at 59.8 µM.
Regarding `COc1cc(O)cc2c1C(=O)[C@H](O)[C@@H](c1ccccc1)O2`, the PC50 is more than 100 µM.
The same measure, in the same setting: the figure for `C=C[C@H](c1ccc(O)c(OC)c1)c1c(O)cc(O)c2c(=O)c(O)c(-c3ccccc3)oc12` is 4.6 µM; for `O=C1C[C@@H](c2ccccc2)Oc2cc(O)cc(O)c21` [PINOCEMBRIN] it is 46.5 µM; for `O=C(O)/C=C/c1ccc(O)cc1` [COUMARIC ACID] it is 77 µM.
Consider `COc1ccc(/C=C/C(=O)OC/C=C/c2ccccc2)cc1O`, for which the PC50 is 31.7 µM.
On to `COc1cc(O)c2c(c1)O[C@H](c1ccccc1)[C@@H](O)C2=O`, for which the PC50 worked out at 74.2 µM.
For `O=C(O)c1ccccc1` [BENZOIC ACID], the PC50 is more than 100 µM.
The same measure, in the same setting: with `COc1cc(O)c2c(c1)O[C@H](c1ccccc1)CC2=O` [PINOSTROBIN] the figure was more than 100 µM; with `COc1cc(/C=C/C(=O)OCC(COC(=O)/C=C/c2ccc(O)c(OC)c2)OC(C)=O)ccc1O`, 25.8 µM; with `COc1cc(C=O)ccc1O` [VANILLIN], more than 100 µM.
For the compound `COc1cc(/C=C/C(=O)OCC(COC(=O)/C=C/c2ccc(O)cc2)OC(C)=O)ccc1O` (stereo not given), the PC50 came to 32.7 µM.
On to `CC(=O)OC(COC(=O)/C=C/c1ccc(O)cc1)COC(=O)/C=C/c1ccc(O)cc1`, for which the PC50 amounted to 38.8 µM.
Consider `COc1cc(/C=C/C(=O)O)ccc1O` [FERULATE], for which the PC50 was determined as 66.6 µM.
On the same count and under the same terms, with `O=C(O)/C=C/C=C/c1ccccc1` [JUAREZIC ACID] the figure was more than 100 µM.
On to `COc1cc(O)c2c(c1)O[C@H](c1ccccc1)[C@@H](OC(C)=O)C2=O`, for which the PC50 worked out at 75.3 µM.
As to `CC(=O)OCC(O)COC(=O)/C=C/c1ccc(O)cc1` (stereo not given), the PC50 was more than 100 µM.
`CC(C)C(=O)O[C@H]1C(=O)c2c(O)cc(O)cc2O[C@@H]1c1ccccc1`: the PC50 is 19.8 µM.
Take `COc1ccc(/C=C/C(=O)OCc2ccccc2)cc1OC`: the PC50 worked out at 58.8 µM.
With `O=c1cc(-c2ccc(O)cc2)oc2cc(O)cc(O)c12` [APIGENIN], the PC50 stood at 89.5 µM.
Still for that read-out and setting: the figure for `COc1c(-c2ccc(O)cc2)oc2cc(O)ccc2c1=O` is more than 100 µM; for `O=C(/C=C/c1ccccc1)OC/C=C/c1ccccc1` it is more than 100 µM.
